Assay [1] is described as follows: Inhibition of chymotrypsin like activity of proteasome. It counts as subcellular.
The subject of assay [2] is MDA-MB-231. Kind of assay: Inhibition of chymotrypsin like activity of 20S proteasome in human MDA-MB-231 cells assessed as cleavage of Suc-LLVY-AMC substrate after 2 hrs by fluorogenic assay. The class given is cell-based. An outline of the steps:
(§1)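 Crude MDA-MB-231 cell extract (5.7 μg) was used as the source of 26S proteasome. It was incubated with compound at a range of concentrations, or with solvent, plus 20 μM Suc-LLVY-AMC in 20 mM Tris-HCl, pH 7.5, for 2 h at 37°C. Chymotrypsin-like activity was read by fluorescence at 355 nm excitation and 460 nm emission.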

The subject of assay [3] is MDA-MB-231. Kind of assay: Antiproliferative activity against human MDA-MB-231 cells with high catechol-O-methyltransferase activity at 25 uM after 24 hrs by MTT assay. The class given is functional. The following applies: for inhibition at 25 µM: MDA-MB-231, 24 h. In short, it runs like this: (§2)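 MDA-MB-231 cells were grown in RPMI 1640 with 10% FBS, 100 units/ml penicillin and 100 μg/ml streptomycin at 37°C and 5% CO2. Triplicate wells were exposed to 25 or 50 μM compound for 24 h. MTT (1 mg/ml) was then added for 3 h at 37°C, and the formazan was dissolved in DMSO after the medium was removed.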
For orientation: Tetrazolium assays rely on reduction of a dye to a coloured formazan, in cell work by metabolically active cells.

Assay [4] concerns MDA-MB-231. The assay is described as follows: Antiproliferative activity against human MDA-MB-231 cells at 25 to 50 uM after 24 hrs by MTT assay. The class given is functional. An outline of the steps: as §2
Assay [5] is filed under the species Oryctolagus cuniculus. The assay is described as follows: (§3) Inhibition of chymotrypsin like activity of rabbit 20S proteasome assessed as cleavage of Suc-LLVY-AMC substrate after 2 hrs by fluorogenic assay. An outline of the steps: (§4)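 Purified rabbit 20S proteasome (35 ng) was incubated with 20 μM Suc-LLVY-AMC in 20 mM Tris-HCl, pH 7.5, with compound at various concentrations or solvent, for 2 h at 37°C. Fluorogenic substrate hydrolysis was then measured at 355 nm excitation and 460 nm emission.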

Assay [6] relates to MDA-MB-231. The assay is described as follows: Inhibition of chymotrypsin like activity of 20S proteasome in human MDA-MB-231 cells lysates with high catechol-O-methyltransferase activity assessed as cleavage of Suc-LLVY-AMC substrate at 10 uM after 2 hrs by fluorogenic assay. An outline of the steps:
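MDA-MB-231 cell extract (5.7 μg protein) incubated with test agent or solvent and 20 μM Suc-LLVY-AMC in 20 mM Tris–HCl pH 7.5 for 2 h at 37°C. Chymotrypsin-like activity read as AMC fluorescence (ex 355 nm, em 460 nm).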

Assay [7] deals with MDA-MB-231. Kind of assay: Inhibition of chymotrypsin like activity of 20S proteasome in COMT inhibitor 3,5-dinitrocatechol pretreated human MDA-MB-231 cells lysates with high catechol-O-methyltransferase activity assessed as cleavage of Suc-LLVY-AMC substrate at 10 uM after 2 hrs by fluorogenic assay. The class given is cell-free. An outline of the steps:
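MDA-MB-231 cell extract (5.7 μg) was pre-treated with 10 μM 3,5-dinitrocatechol for 20 min. Compound and 20 μM Suc-LLVY-AMC were then added in 20 mM Tris-HCl, pH 7.5, and incubated for 2 h at 37°C. AMC release was read by fluorescence at 355 nm excitation and 460 nm emission.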

Assay [8] can be described thus: as §3. Further details: species or system Oryctolagus cuniculus. An outline of the steps:
as §4

Assay [9] has as its system MDA-MB-231. The assay is described as follows: Inhibition of chymotrypsin like activity of 20S proteasome in human MDA-MB-231 cells lysates with high catechol-O-methyltransferase activity assessed as cleavage of Suc-LLVY-AMC substrate at 1 to 10 uM after 2 hrs by fluorogenic assay. The class given is cell-free. In short, it runs like this:
as §1

The test system of assay [10] is MDA-MB-231. The assay is described as follows: Antiproliferative activity against human MDA-MB-231 cells with high catechol-O-methyltransferase activity at 50 uM after 24 hrs by MTT assay. The class given is functional. An outline of the steps: as §2
The species named for assay [11] is Oryctolagus cuniculus. Kind of assay: Inhibition of chymotrypsin like activity of rabbit 20S proteasome assessed as cleavage of Suc-LLVY-AMC substrate at 50 uM after 2 hrs by fluorogenic assay. In short, it runs like this: as §4
Assay [12] has as its system MDA-MB-231. The assay is described as follows: Inhibition of 20S proteasome in human MDA-MB-231 cells assessed as accumulation of proteasome substrate at 50 uM after 22 hrs by Western blot. It counts as cell-based. An outline of the steps:
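Intact MDA-MB-231 cells were cultured in RPMI 1640 with 10% FBS and penicillin/streptomycin at 37°C and 5% CO2. They were treated with 50 μM compound for 22 h. Accumulation of ubiquitinated proteins, used as a measure of proteasome substrates, was then detected by Western blotting of cell lysates.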
(In general: A western blot detects proteins with antibodies after separation by electrophoresis.)

Active and inactive are the calls of the source. The calls are words filed in the database; no cut-off is given here.

As a reminder, the IC50 is the concentration at which inhibition is half-maximal. In assay [1], `O=C(O[C@@H]1Cc2c(O)cc(O)cc2O[C@@H]1c1cc(O)c(O)c(O)c1)c1cc(O)c(O)c(O)c1` (stereo in doubt; 1) [EPIGALOCATECHIN GALLATE] displayed a concentration for half-maximal inhibition (IC50) of 86 nM.

As for `CC(=O)Oc1cc(OC(C)=O)c2c(c1)O[C@H](c1cc(OC(C)=O)c(OC(C)=O)c(OC(C)=O)c1)[C@H](OC(=O)c1cc(OC(C)=O)c(OC(C)=O)c(OC(C)=O)c1)C2`, the inhibition entry in the assay on MDA-MB-231 [2] is “inactive”. The inhibition at 25 µM in the assay with MDA-MB-231 [3] was determined as 42%. Also, the “growth inhibition (GI)” value in the assay with MDA-MB-231 [4] came out at 0%.

For `O=C(O[C@@H]1Cc2c(O)cc(O)cc2O[C@@H]1c1cc(O)c(O)c(O)c1)c1cc(O)c(O)c(O)c1` (stereo in doubt; 1), the inhibition result in the assay listed under Oryctolagus cuniculus [5] and in the assay on MDA-MB-231 [7] was “Active” throughout. Also, the inhibition in the assay on MDA-MB-231 [6] was 22%.

In the case of `O=C(O[C@H]1Cc2ccccc2C[C@H]1OC(=O)c1cc(O)c(O)c(O)c1)c1cc(O)c(O)c(O)c1`, the half-maximal inhibitory concentration (IC50) in assay [1] amounted to 340 nM; in assay [8] it was 19000 nM. Further, the inhibition in the assay on MDA-MB-231 [9] worked out at 10%. For the same compound, the inhibition result in the assay on MDA-MB-231 [7] is “Active”.

In the case of `CC(=O)Oc1cc(OC(C)=O)cc(C(=O)O[C@H]2Cc3ccccc3C[C@H]2OC(C)=O)c1`, the inhibition result in the assay with MDA-MB-231 [2] was “inactive”.

As to `CC(=O)Oc1cc(C(=O)O[C@H]2Cc3ccccc3C[C@H]2OC(=O)c2cc(OC(C)=O)c(OC(C)=O)c(OC(C)=O)c2)cc(OC(C)=O)c1OC(C)=O`, the inhibition result with MDA-MB-231 [2] is “inactive”. Besides, in the assay on MDA-MB-231 [3], the “growth inhibition (GI)” value was “Active” and the inhibition at 25 µM came out at 48%. The “growth inhibition (GI)” value in the assay on MDA-MB-231 [10] is “Active”. Moreover, the “growth inhibition (GI)” value in the assay on MDA-MB-231 [4] stood at 50%.

Regarding `O=C(O[C@H]1Cc2ccccc2C[C@H]1OC(=O)c1cc(O)cc(O)c1)c1cc(O)cc(O)c1`, in assay [8], the IC50 was found to be 29000 nM. In the assay with MDA-MB-231 [9], the inhibition is 18%. Also, in the assay with MDA-MB-231 [7], the inhibition result is “Active”.

On to `O=C(O[C@@H]1Cc2c(O)cc(O)cc2O[C@@H]1c1cc(O)c(O)c(O)c1)c1cc(O)c(O)c(O)c1` (stereo in doubt; 3) [EPIGALOCATECHIN GALLATE], for which the half-inhibitory concentration (IC50) in assay [1] was determined as 170 nM.

Consider `O=C(O[C@H]1Cc2ccccc2C[C@H]1O)c1cc(O)cc(O)c1`, for which the inhibition entry in the assay listed under Oryctolagus cuniculus [11] was “inactive”.

Consider `O=C(O[C@H]1Cc2ccccc2C[C@H]1O)c1cc(O)c(O)c(O)c1`, for which the inhibition result in the assay filed under Oryctolagus cuniculus [11] is “inactive”.

With `CC(=O)Oc1cc(C(=O)O[C@H]2Cc3ccccc3C[C@H]2OC(C)=O)cc(OC(C)=O)c1OC(C)=O`, the inhibition entry in the assay on MDA-MB-231 [2] is “inactive”.

In the case of `CC(=O)Oc1cc(OC(C)=O)cc(C(=O)O[C@H]2Cc3ccccc3C[C@H]2OC(=O)c2cc(OC(C)=O)cc(OC(C)=O)c2)c1`, the inhibition entry in the assay with MDA-MB-231 [2] is “inactive”. In addition, in the assay on MDA-MB-231 [3], the “growth inhibition (GI)” value was “Active” and the inhibition at 25 µM amounted to 69%. In the assay with MDA-MB-231 [10], the “growth inhibition (GI)” value was “Active”. For the same compound, the inhibition at 50 µM with MDA-MB-231 [10] (MDA-MB-231, 24 h, read-out: INH) was determined as 69%. Moreover, the inhibition entry in the assay with MDA-MB-231 [12] was “Active”.
